KCNQ1 inh – inhibitors of human KCNQ1 channel, primary screen, cell-based, thallium flux, high-throughput; AID 2642, 2010; actives 1.3% (n = 310,000); Potassium voltage-gated channel subfamily KQT member 1 (Homo sapiens), P51787; CHO-K1 KCNQ1, FluxOR thallium flux fluorescence; hits give high values; B-score at 10 µM;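 active means compounds whose thallium flux B-score, printed positive for inhibition, exceeds three library SD while starting fluorescence stays within three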;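 further: channel opened by potassium depolarization with thallium stimulus after 20 min compound exposure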
Target sequence (P51787 whole entry, looked up): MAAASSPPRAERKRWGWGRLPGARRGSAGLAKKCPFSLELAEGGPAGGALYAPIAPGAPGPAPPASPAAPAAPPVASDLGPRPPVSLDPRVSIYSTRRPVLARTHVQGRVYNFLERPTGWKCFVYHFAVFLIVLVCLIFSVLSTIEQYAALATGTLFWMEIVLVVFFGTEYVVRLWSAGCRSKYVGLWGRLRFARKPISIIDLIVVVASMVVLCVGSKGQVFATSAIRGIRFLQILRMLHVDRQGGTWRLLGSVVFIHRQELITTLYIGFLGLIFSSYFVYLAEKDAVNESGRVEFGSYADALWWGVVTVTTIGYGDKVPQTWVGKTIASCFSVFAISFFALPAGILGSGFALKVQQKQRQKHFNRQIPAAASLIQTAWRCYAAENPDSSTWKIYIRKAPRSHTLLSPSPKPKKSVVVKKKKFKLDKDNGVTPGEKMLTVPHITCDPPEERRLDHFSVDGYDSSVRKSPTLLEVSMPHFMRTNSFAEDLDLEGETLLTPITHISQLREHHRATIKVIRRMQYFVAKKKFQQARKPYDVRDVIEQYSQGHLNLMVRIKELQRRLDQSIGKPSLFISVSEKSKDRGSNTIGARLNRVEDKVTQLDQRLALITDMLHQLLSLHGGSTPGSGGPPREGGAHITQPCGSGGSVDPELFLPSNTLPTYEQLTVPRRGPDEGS
KCNK9 inh – KCNK9 potassium channel inhibitors, primary screen, HEK293 cells, thallium flux | Potassium channel subfamily K member 9 (Homo sapiens), Q9NPC2 | FluxOR thallium flux fluorescence; hits give low values | B-score at 10 µM | actives 1.2% (n = 310,000);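 active means ratio B-score over 3 SD below the library mean, with starting fluorescence within 5 SD of its mean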;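 further: negative B-score means less thallium flux so channel inhibition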
hERG rescue – hERG rescue from dofetilide block, primary screen, cell-based, CHO-hERG, FluxOR thallium flux, dofetilide IC70. Voltage-gated inwardly rectifying potassium channel KCNH2 (Homo sapiens), Q12809. dofetilide IC70 present. activation (rescue from dofetilide block), less the hit threshold, % at 10 µM. actives 0.51% (n = 310,000). AID 1511, 2009;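 active means activation above the mean of controls blocked by dofetilide plus 5 SD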;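 further: thallium influx through hERG after potassium depolarization seen as dye fluorescence rise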
KCNK3 block – human KCNK3 channel inhibitors, primary screen, CHO cells, FluxOR thallium flux, B-score | Potassium channel subfamily K member 3 (Homo sapiens), O14649 | B-score at 10 µM | AID 602410, 2012 | FluxOR fluorescence; hits give low values | actives 0.84% (n = 340,000);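 active means B-score under library mean minus 4 SD, starting fluorescence ratio at most library mean plus 5 SD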;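 further: more negative B-score means stronger inhibition of thallium flux through KCNK3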
Cl transport mod – KCC2 cotransporter modulators, thallium flux, primary screen, cell-based, HEK293 KCC2, FluoZin-2 fluorescence, MLSMR; Solute carrier family 12 member 5 (Homo sapiens), Q9H2X9; KCC2 cells, thallium flux FluoZin-2 fluorescence; B-score of Tl+ flux slope (higher = more flux/activation; lower = inhibition) at 10 µM; actives 2.2% (n = 190,000); AID 1456, 2008;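 active means thallium flux slope and its plate-corrected score both differing from the plate sample mean at a set confidence after two filtering rounds, in either direction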;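 further: slope of fluorescence scaled to starting intensity during 10 to 20 s after thallium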
KCNQ1 pot – potentiators or activators of KCNQ1 channel, primary screen, cell-based, thallium flux, high-throughput | Potassium voltage-gated channel subfamily KQT member 1 (Homo sapiens), P51787 | CHO-K1 KCNQ1, thallium flux FluxOR fluorescence; hits give high values | B-score at 10 µM | actives 0.35% (n = 310,000);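 active means fluorescence ratio B-score, a plate-corrected score, at least three library SD, with initial intensity B-score within 5 SD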
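Assay system: stable KCNQ1 CHO-K1 line; medium: assay buffer, equal DMSO in all wells; timing: 90 min dye loading and 20 min compound exposure, both at room temperature; technique: kinetic FluxOR thallium fluorescence, 10-s 1-Hz baseline, 110-s post-stimulus read; read-out basis: B score of baseline-normalized fluorescence ratio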
KCNQ1 block val – KCNQ1 potassium channel inhibitors, confirmation, cell-based, Tl flux, duplicate; actives 93% (n = 1,600); inhibition, % at 10 µM; KCNQ1 cell line, FluxOR thallium flux fluorescence; shares compounds with KCNQ1 inh;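 active means primary screen active, with duplicate mean exceeding buffer control mean plus 3 SD of buffer wells, cut at about 28% in these data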;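 further: 0% = buffer control ratio and 100% = XE991 inhibitor control ratio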
CHO Tl flux – thallium flux effects in parental CHO cells, counter-screen for KCNQ1 inhibitor project, cell-based, Tl flux | shares compounds with KCNQ1 inh | parental CHO-K1, FluxOR thallium flux fluorescence ratio; hits give low values; zero means no signal rise above baseline | fluorescence ratio (Tl flux) at 10 µM | actives 21% (n = 1,600);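 active means mean of duplicate thallium-flux fluorescence ratios in parental host cells more than 5 SD below the buffer control mean, cut at about 0.38 in these data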;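 further: ratio is peak minus minimum fluorescence divided by baseline fluorescence; actives read low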
KCNQ1 ephys val – KCNQ1 channel inhibitors, confirmation, orthogonal assay, cell-based, automated electrophysiology; KCNQ1-CHO cells, automated patch clamp current; shares compounds with KCNQ1 inh; AID 624120, 2012; actives 20% (n = 490); calls only at 10 µM;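 active means KCNQ1 current drop exceeding 3 SD of negative control wells, seen in both duplicate runs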;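 further: steady state current during a 2 s step from -80 to +40 mV; negative values mean current inhibition and positive values mean potentiation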
KCNQ2 inh – KCNQ2 channel inhibition, selectivity assay for KCNQ1 inhibitor project, cell-based; shares compounds with KCNQ1 inh; KCNQ2 cells, FluxOR thallium flux fluorescence; inhibition, % at 10 µM; actives 71% (n = 1,600); AID 651746, 2012;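 active means mean percent inhibition of the KCNQ2 thallium signal more than 5 SD above the buffer-only control wells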;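 further: KCNQ2 expressed in CHO cells; 0% = buffer control wells and 100% = XE-991 inhibitor control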
KCNQ1-KCNE1 inh – KCNQ1/KCNE1 channel inhibition, selectivity assay for KCNQ1 inhibitor project, CHO-K1 cells, thallium flux, FluxOR. shares compounds with KCNQ1 inh. FluxOR thallium flux fluorescence. inhibition, % at 10 µM. actives 77% (n = 1,600). AID 652147, 2013;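 active means mean percent inhibition of duplicate wells above the buffer-only control mean plus 3 SD of those controls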;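 further: 0% = buffer only wells and 100% = XE-991 inhibitor control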
KCNK9 inh conf – KCNK9 potassium channel inhibitors, confirmation, HEK293 cells, thallium flux, duplicate; shares compounds with KCNK9 inh; FluxOR thallium flux fluorescence; inhibition, % at 10 µM; actives 43% (n = 4,900); AID 492992, 2010;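 active means thallium signal inhibited by more than 5 SD of the compound-free buffer control wells, on both duplicate plates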;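 further: 0% = assay buffer control wells without compound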
Kir21 sel – mouse Kir2.1 channel inhibition, confirmation, selectivity assay for KCNK9 modulator project, cell-based, HEK293, thallium flux. AID 492993, 2010. shares compounds with KCNK9 inh. Kir2.1 cells, FluxOR thallium flux fluorescence. inhibition, % at 10 µM. actives 4% (n = 4,900);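 active means thallium signal drop more than 5 SD beyond the mean of the no-compound control wells, seen in both duplicate plates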;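 further: signal is fluorescence rise after thallium addition divided by baseline fluorescence; plate controls were assay buffer only for no effect and full block by chlorpromazine control for full effect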
KCNK9 uninduced – thallium flux in non-induced HEK293 cells, confirmation, counter-screen for KCNK9 inhibitor project, cell-based, second counter screen, non-induced KCNK9-HEK293; shares compounds with KCNK9 inh; FluxOR thallium flux; actives 40% (n = 4,900); inhibition, % at 10 µM;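 active means thallium signal drop beyond 5 SD of the untreated control mean, on both duplicate plates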;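 further: plate controls were buffer only IC0 wells for no effect and SID17386958 at its maximal inhibitory level for full effect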
An asterisk follows results filed as active; i = inactive; . = not tested or not shown; + = active, no number. A selection: hits, their analogues and other compounds. The true share with any hit is near 4.1%.

SMILES | KCNQ1 inh | KCNK9 inh | hERG rescue | KCNK3 block | Cl transport mod | KCNQ1 pot | KCNQ1 block val | CHO Tl flux | KCNQ2 inh | KCNQ1-KCNE1 inh | KCNK9 inh conf | Kir21 sel | KCNK9 uninduced | others
CCOC(=O)c1ccccc1NC(=O)C1CCN(c2ncnc3sc(C)c(C)c23)CC1 | 10* | i | -10.6 | -8.93* | . | i | 89.0* | 0.414 | 132.0%* | 130.5%* | i | i | 32.0%* | KCNQ1 ephys val=i
O=C(c1cc2nc(-c3cccs3)cc(C(F)(F)F)n2n1)N1CCCc2ccccc21 | i | i | -4.2 | i | -0.566 | i | . | . | . | . | . | . | .
O=C(NCc1ccccc1)c1cccc(COc2ccc3c(c2)CCC3)c1 | 7* | i | -8.2 | i | -0.0768 | i | 98.5* | 0.387 | 112.0%* | 139.0%* | i | i | i | KCNQ1 ephys val=+
Cc1nn(CCc2nn[nH]n2)c2nc(-c3ccc(Br)cc3)cc(C(F)(F)F)c12 | 8* | i | -5.9 | i | . | i | 76.0* | 0.379* | 101.3%* | 59.0%* | i | i | i
O=C(COc1ccccc1Cl)c1ccc2c(c1)CCCC2 | 6* | i | -6.8 | i | -0.392 | i | 94.0* | 0.435 | 92.3%* | 119.0%* | i | i | 37.0%* | KCNQ1 ephys val=i
COC(=O)C1=C(C)NC(=S)NC1c1ccc(OCC(=O)N2CCCCC2)c(OC)c1 (stereo not given) | i | i | -15.4 | i | . | i | . | . | . | . | . | . | .
Cc1ccc(S(=O)(=O)/N=C2/NC(=O)/C(=C/c3ccc(Br)o3)S2)cc1 | i | i | -2.0 | i | 0.759 | i | . | . | . | . | . | . | .
O=C(Nc1ccc(Cl)c(Cl)c1)Nc1ccccc1NS(=O)(=O)c1cccs1 | 18* | -12.9* | -29.3 | i | -1.98 | i | 113.5* | 0.434 | 77.3%* | 43.0%* | 44.5%* | i | i | KCNQ1 ephys val=i
COc1cccc(COCCN2CCN(S(=O)(=O)c3ccc(C)cc3)CCC2=O)c1 | i | i | -6.4 | i | 0.216 | i | . | . | . | . | i | i | i
COc1ccc(OC)c2c1cc(C(=O)N[C@H](C(=O)N1CCC(C(=O)O)CC1)C(C)C)n2C | i | i | -7.0 | i | . | i | . | . | . | . | . | . | .
CSc1ccc(C(=O)C2CCCN(C(=O)c3cccc(N4CCOCC4)c3)C2)cc1 (stereo not given) | i | i | -15.9 | i | 0.0115 | i | . | . | . | . | i | i | i
CC(C)(C)c1nc(SCC(=O)c2ccccc2)c2ccccc2n1 | 9* | -9.04* | -18.7 | i | 1.72 | i | 84.5* | 0.679 | i | 58.5%* | 46.5%* | 51.0%* | 47.0%*
COCc1ccc(C(=O)N2CCCC(C(=O)c3ccc(SC)cc3)C2)o1 (stereo not given) | i | i | -10.6 | i | . | i | . | . | . | . | i | i | i
COc1ccc(-c2cc(CCCC(=O)N3CCN(c4ccc(OC)cc4)CC3)no2)cc1 | i | i | -10.8 | i | -0.927 | i | . | . | . | . | . | . | .
CC1(C)Cc2c(C#N)c(N3CCN(C(=O)c4ccccc4)CC3)nc(Cc3ccccc3)c2CO1 | 10* | i | -9.0 | i | 0.232 | i | 105.5* | 0.401 | 111.0%* | 128.0%* | i | i | i | KCNQ1 ephys val=i
CC(=O)c1sc2nc(-c3cccs3)cc(C(F)(F)F)c2c1N | 7* | -9.14* | -4.0 | i | -0.0303 | i | 104.0* | 0.29* | i | 153.5%* | 41.5%* | 30.0%* | 65.5%*
COc1ccc(NS(=O)(=O)c2ccc3oc(SCc4ccc(F)cc4)nc3c2)cc1 | i | i | -7.7 | i | -0.685 | i | . | . | . | . | i | i | i
O=C1c2cccc(OCc3ccc(F)cc3)c2CCN1Cc1ccc(F)cc1 | 6* | -15.1* | -17.0 | i | -2.85 | i | 126.0* | 0.414 | 115.0%* | 148.5%* | 66.0%* | i | i | KCNQ1 ephys val=i
CCCC(Oc1ccc(Br)cc1)c1nc2c3cc(OC)c(OC)cc3nc(=S)n2[nH]1 (stereo not given) | i | i | -14.3 | i | -2.92 | i | . | . | . | . | i | i | i
Cc1cc(C)n(Cc2ccc(Cl)cc2Cl)c(=O)c1S(=O)(=O)c1ccccc1 | 8* | -11.9* | -15.2 | i | . | i | 81.0* | 0.459 | 80.7%* | 102.5%* | 56.5%* | i | 42.0%*
CCCOC(=O)C(C)n1c(-c2ccccc2)nc2ccccc2c1=O (stereo not given) | 7* | -10.6* | -9.5 | i | -0.167 | i | 0.0 | 0.477 | i | 57.5%* | 51.0%* | i | 35.5%*

Screens as filed in PubChem BioAssay.
